SENP8 block-1 – SENP8 protease inhibitors, primary screen, biochemical, luminescence. purified SENP8, Z-RLRGG-aminoluciferin cleavage. hit rate 1.2% among 330,000. Sentrin-specific protease 8 (Homo sapiens), Q96LD8. inhibition, % at 10 µM; in the data active = inhibition above about 50%
SENP1 FRET inh – human SENP1 catalytic domain inhibitors, primary screen, biochemical, FRET, uHTS; recombinant SENP1 catalytic domain, CyPet-SUMO1-YPet FRET cleavage; hit rate 0.21% among 360,000; Sentrin-specific protease 1 (Homo sapiens), Q9P0U3; AID 624204, 2012; inhibition, % at 10 µM;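 active = inhibition at least 30% at 10 µM, raw YFP signal under a set limit, fluorescence ratio 0.5 to 1.5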;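 note: 0% = enzyme with DMSO and 100% = no enzyme wells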
Target sequence (Q9P0U3 419-644 limits assumed): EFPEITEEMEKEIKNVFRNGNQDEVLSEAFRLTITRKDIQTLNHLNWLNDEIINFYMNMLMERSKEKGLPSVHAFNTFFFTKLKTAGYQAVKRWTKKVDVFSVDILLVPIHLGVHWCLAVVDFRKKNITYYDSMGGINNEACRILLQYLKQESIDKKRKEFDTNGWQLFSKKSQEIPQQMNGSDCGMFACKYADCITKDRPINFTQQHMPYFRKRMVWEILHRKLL
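material = recombinant human SENP1 catalytic domain, His6-tagged | quantity = 20 pM enzyme | reagent = 25 nM SUMO1 FRET substrate | compound dosing = 10 µM single point, 0.5% DMSO | timing = 50 min enzyme reaction, room temperature, light-protected | detection = FRET, CFP and YFP emission | control set = no-enzyme low, enzyme-DMSO high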
SENP7 inh – SENP7 protease inhibitors, primary screen, biochemical, luminescence, uHTS. Sentrin-specific protease 7 (Homo sapiens), Q9BQF6. recombinant SENP7, Z-RLRGG-aminoluciferin luminescence, 40 min. inhibition, % at 5 µM. hit rate 1.5% among 330,000. AID 434973, 2010;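 active = inhibition above about 50% at the single test dose, limit read from the data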;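 note: plate controls were DMSO with enzyme for no effect and no enzyme buffer wells for full effect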
Platelet DG rel – inhibitors of platelet dense granule secretion, primary screen, cell-based, MLPCN, human platelets; human platelet-rich plasma, SFLLRN dense granule ATP release, luminescence; inhibition, %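 (compounds screened at 7.5 µM in platelet-rich plasma)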; hit rate 0.22% among 300,000; AID 1663, 2009;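 active = mean replicate score, as percent of positive control, at or above 50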
SENP8 block-2 – human SENP8 protease inhibitors, primary screen, biochemical, fluorescence, Nedd8 protein substrate, uHTS; Sentrin-specific protease 8 (Homo sapiens), Q96LD8; recombinant SENP8; inhibition, % at 20 µM; hit rate 0.64% among 360,000; in the data active = inhibition mostly above about 40%, no sharp cut-off; inactive = mostly below about 27%
SENP6 block – SENP6 protease inhibitors, primary screen, biochemical, luminescence, uHTS; hit rate 1.8% among 330,000; Recombinant SENP6 catalytic domain, aminoluciferin luminescence; inhibition, % at 10 µM; Sentrin-specific protease 6 (Homo sapiens), Q9GZR1;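 active = inhibition above about 50% at the single tested dose, limit read from the data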;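 note: plate controls were DMSO wells with enzyme for no effect and DMSO wells lacking enzyme for full effect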
Target sequence (Q9GZR1 628-1112 limits assumed): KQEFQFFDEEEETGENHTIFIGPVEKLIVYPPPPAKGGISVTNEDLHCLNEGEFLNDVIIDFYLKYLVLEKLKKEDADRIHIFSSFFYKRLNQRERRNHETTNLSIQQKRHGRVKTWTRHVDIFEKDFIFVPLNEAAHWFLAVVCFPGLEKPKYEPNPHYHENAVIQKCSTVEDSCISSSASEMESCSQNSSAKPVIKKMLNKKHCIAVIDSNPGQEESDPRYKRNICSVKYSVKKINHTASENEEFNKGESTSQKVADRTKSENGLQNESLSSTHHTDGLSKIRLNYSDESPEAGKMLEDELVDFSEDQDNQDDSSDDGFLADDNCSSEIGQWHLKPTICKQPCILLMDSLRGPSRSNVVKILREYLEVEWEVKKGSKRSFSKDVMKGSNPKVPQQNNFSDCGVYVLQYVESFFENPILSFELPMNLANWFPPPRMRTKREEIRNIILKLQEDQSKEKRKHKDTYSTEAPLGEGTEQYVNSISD
SENP8 confirm – SENP8 protease inhibitors, retest, confirmation, biochemical, luminescence, single concentration. hit rate 40% among 6,200. inhibition, % at 12.5 µM. shares compounds with SENP7 inh. Recombinant SENP8, Z-RLRGG-aminoluciferin luminescence, 60 min;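 active = mean inhibition across replicates above about 50%, limit read from the data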
SENP6 confirm – SENP6 protease inhibitors, confirmation, biochemical, luminescence, single concentration. recombinant SENP6, Z-RLRGG-aminoluciferin luminescence. hit rate 58% among 6,200. shares compounds with SENP7 inh. inhibition, % at 12.5 µM
SENP7 conf – SENP7 protease inhibitors, retest, confirmation, biochemical, luminescence, single concentration. AID 488917, 2010. shares compounds with SENP7 inh. hit rate 69% among 6,200. inhibition, % at 12.5 µM. recombinant SENP7, Z-RLRGG-aminoluciferin luminescence, 40 min
Casp3 SENP sel – caspase-3 protease inhibitors, confirmation, selectivity assay for SENP inhibitor project, biochemical, single concentration. shares compounds with SENP7 inh. purified caspase-3, Z-DEVD-aminoluciferin luminescence, 60 min. inhibition, % at 12.5 µM. hit rate 60% among 6,200;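 active = mean inhibition above about 50%, limit read from the data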;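 note: plate controls were enzyme with DMSO for no effect and wells without caspase-3 for full effect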
Luc interf – interferes with luciferase luminescence in SENP counter-screen; shares compounds with SENP7 inh; inhibition, % at 12.5 µM; AID 488919; hit rate 39% among 6,200; Pre-incubated SENP8/Z-RLRGG-aminoluciferin, luciferase luminescence interference;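 active = mean inhibition above about 50% when retested at one dose, limit read from the data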;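 note: plate controls were DMSO wells with completed reaction for no effect and substrate without enzyme for full effect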
The depositor's hits bear a star; . = not tested or not shown. A selection: hits, their analogues and other compounds. The true share with any hit is near 2.6%.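 Rule for the calls, unless noted: active = mean inhibition above about 50% in the one-dose retest (limit read from the data); inactive = the rest.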

SMILES	SENP8 block-1	SENP1 FRET inh	SENP7 inh	Platelet DG rel	SENP8 block-2	SENP6 block	SENP8 confirm	SENP6 confirm	SENP7 conf	Casp3 SENP sel	Luc interf
Cc1noc(N)c1C(=O)Nc1ccc(C(C)(C)C)cc1	68.6*	0.1	85.5*	13.6	14.0	28.7	13.6	80.3*	96.3*	80.4*	79.9*
O=C(Nc1ccc2c(c1)OCO2)c1noc2c1CCCC2	78.2*	-1.1	81.2*	-9.6	5.8	87.5*	85.4*	86.1*	98.5*	90.6*	13.6
O=C(Nc1cccc(S(=O)(=O)N2CCCCCC2)c1)c1ccc2ccccc2n1	6.0	-14.6	-4.9	12.3	-18.2	2.6	.	.	.	.	.
Cc1occc1C(=O)Nc1ccc(OCc2ccccc2)cc1	96.4*	0.6	99.6*	33.1	-2.0	97.6*	90.5*	100.0*	103.6*	98.7*	73.4*
CC(=O)Oc1ccc2oc(/C=C/N(C)C)c([N+](=O)[O-])c2c1	0.7	-0.8	-2.4	4.2	37.8	9.0	.	.	.	.	.
CCOC(=O)c1c(C)[nH]c(N=Nc2ccc(C)cc2)c1C	21.2	0.8	-8.9	4.8	18.1	53.3*	7.3	37.4	4.9	17.6	4.8
CCN(CC)C(=O)CSc1ncnc2sccc12	-6.5	-5.2	-7.3	2.9	1.1	-1.6	.	.	.	.	.
O=C(COc1ccc2c(c1)CCC2)Nc1ccccn1	95.5*	4.0	98.8*	37.8	5.9	96.9*	97.0*	97.5*	101.1*	96.7*	96.1*
COc1ccc2c(c1)Cc1sc(NC(=O)c3cccs3)nc1-2	96.1*	-6.8	94.3*	14.6	14.7	91.8*	67.3*	75.0*	99.3*	77.3*	29.1
COc1ccc(C2C(C(N)=O)=C(C)Nc3nc(CCCO)nn32)cc1OC (stereo not drawn)	-3.2	1.6	1.0	0.3	3.7	6.2	.	.	.	.	.
CNC(=O)c1ccsc1NC(=O)c1ccc2c(c1)CCCC2	38.4	-2.7	53.9*	0.6	-200.5	58.7*	59.5*	60.0*	82.2*	32.3	21.7
CN(C)/C=N/C(=S)Nc1ccc(Cl)c(Cl)c1	12.9	1.7	37.7	-1.8	18.4	60.4*	62.5*	61.1*	85.4*	57.9*	8.7
CCOc1ccc(NC(=O)CN2C(=O)NC3(CCCCCC3)C2=O)cc1	7.9	-0.1	3.6	.	5.7	-0.1	.	.	.	.	.
Cc1cc([N+](=O)[O-])ccc1NC(=O)C(C)NC1CCCCC1 (stereo not drawn)	9.3	1.9	-3.9	0.1	32.0	13.2	.	.	.	.	.
COc1ccccc1NC(=O)c1cc2ccccc2o/c1=N\O	-23.0	1.5	7.3	16.9	13.0	3.0	.	.	.	.	.
O=C(C1=NOC2(C1)C(=O)Nc1ccccc12)N1CCCCC1 (stereo not drawn)	.	2.3	.	.	2.5	.	.	.	.	.	.
Cc1nc(NC(=O)c2ccc3c(c2)OCO3)ccc1Br	74.2*	0.5	77.4*	1.6	2.5	81.2*	-0.6	72.4*	89.2*	72.8*	11.9
O=C(O)c1cccc(-c2nnn(Cc3ccccc3)n2)c1	-9.5	-0.9	1.1	-5.7	22.4	10.3	.	.	.	.	.
CCC(=O)Nc1sc(C(=O)Nc2ccccc2F)c(C)c1C(=O)OC	3.6	-2.7	-1.3	-2.8	9.4	6.2	.	.	.	.	.
O=C1/C(=C/c2cccs2)Cc2ccccc21	84.2*	0.5	92.3*	18.5	7.0	91.0*	82.6*	90.9*	98.6*	86.7*	70.4*
O=C(Nc1scc(-c2ccccc2)c1C(=O)O)c1ccccc1F	68.0*	2.1	15.2	-4.1	-45.3	74.7*	82.2*	78.7*	90.2*	85.1*	79.8*
Cc1cc(Br)ccc1NC(=O)c1ccccc1-c1ccccc1	2.3	1.0	13.6	-13.4	17.7	10.6	.	.	.	.	.
c1ccc([C@H]2CN3C(=N2)Sc2ccccc23)cc1	88.9*	0.6	88.0*	.	14.3	93.5*	93.2*	93.0*	99.7*	88.0*	91.5*
CCOc1ccc(-c2nnn(CC(=O)Nc3ccccc3OC)n2)cc1OCC	6.8	3.1	62.6*	-7.7	28.2	-4.7	-7.6	-2.0	-1.1	7.4	3.1
CCOc1cc(Cl)c(CNCCCN2CCOCC2)cc1OC	-11.3	0.5	11.5	-9.2	8.3	4.0	.	.	.	.	.
SMILES	SENP8 block-1	SENP1 FRET inh	SENP7 inh	Platelet DG rel	SENP8 block-2	SENP6 block	SENP8 confirm	SENP6 confirm	SENP7 conf	Casp3 SENP sel	Luc interf
Cc1nnc(SCC(=O)N(CCC#N)c2ccc3c(c2)OCCO3)s1	-10.6	-0.7	-2.0	.	2.2	-32.6	.	.	.	.	.
O=[N+]([O-])c1ccc(NC2CCN(Cc3ccccc3)CC2)c([N+](=O)[O-])c1	9.2	1.3	-4.9	3.4	27.9	-3.5	.	.	.	.	.
O=C1CCCC(O)=C1N=Nc1cccc(C(=O)O)c1	60.8*	-0.5	80.0*	-7.5	20.8	76.5*	13.9	78.1*	95.5*	21.6	69.5*
Cc1occc1C(=O)Nc1ccc2c(c1)CCC2	85.9*	-2.3	93.5*	24.1	4.8	91.3*	92.4*	91.9*	99.2*	93.7*	92.0*
O=C(Nc1ccc2c(c1)OCCO2)C(c1ccncc1)n1c(=O)c(-c2cc3ccccc3[nH]2)nc2ccccc21 (stereo not drawn)	.	-20.0	.	.	-394.1	.	.	.	.	.	.
CCCCNC(=O)c1ccc2nc(CC)c(N(CC)CCOC)n2c1	.	-0.8	.	.	8.1	.	.	.	.	.	.
O=C(O)C1CC(c2ccc(F)cc2)=NO1 (stereo not drawn)	-6.1	-0.5	5.7	-4.5	10.7	-20.2	.	.	.	.	.

From PubChem BioAssay
